In experiment [1] the test system is Plasmodium yoelii. Description: In vivo antimalarial activity as parasitemia at day 17 in chloroquine-resistant Plasmodium yoelii nigerienses infected Swiss Albino mice (Mus musculus) treated at day 10; No survivors. The format is functional, organism-based.
In experiment [2] the test system is Plasmodium yoelii. Description: In vivo resistance reversal (control MST = 1 week) in chloroquine-resistant Plasmodium yoelii nigerienses infected Swiss Albino mice (Mus musculus). The class given is functional.
For experiment [3], the system named is Plasmodium berghei. Briefly: In vivo antimalarial activity as parasitemia at day 10 in chloroquine-resistant Plasmodium berghei infected Mastomys coucha at 10 mg/kg; range 15-17%. The format is functional.
Experiment [4] concerns Plasmodium yoelii nigeriensis. Briefly: In Vitro inhibition of Heme Oxygenase in Cell-free parasite Plasmodium yoelii at concentration 10 uM. The class given is functional. The essentials: (§1)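 Heme oxygenase activity was measured as bilirubin formation in a post-mitochondrial fraction. The parasite enzyme came from cell-free P. yoelii, isolated from infected blood by density gradient centrifugation and saponin lysis. The host enzyme came from infected liver. Compounds were tested at 10–100 µM and preincubated for 10 min before the reaction was started.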

In experiment [5] the test system is Plasmodium berghei. Briefly: In vivo resistance reversal after 1 month in chloroquine-resistant Plasmodium berghei infected Mastomys coucha at 15 mg/kg on day 10; No inhibition.
Experiment [6] relates to Plasmodium yoelii. Briefly: In vivo antimalarial activity as pretreatment parasitaemia in chloroquine-resistant Plasmodium yoelii nigeriensis infected Swiss Albino mice (Mus musculus); range 1-2%. The class given is functional.
Experiment [7] addresses T1, Glutathione S-transferase (Plasmodium yoelii yoelii) (UniProt Q7REH6).
T1 sequence (whole entry): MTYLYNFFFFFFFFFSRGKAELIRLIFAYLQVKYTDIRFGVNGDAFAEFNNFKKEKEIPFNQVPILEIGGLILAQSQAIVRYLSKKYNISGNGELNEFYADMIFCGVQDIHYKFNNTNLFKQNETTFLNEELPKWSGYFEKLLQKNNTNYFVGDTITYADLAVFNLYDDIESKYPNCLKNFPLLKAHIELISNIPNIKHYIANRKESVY
Briefly: Inhibition of Glutathione S-transferase in Plasmodium yoelii nigeriensis isolated from infected mice (Mus musculus) (oral). Conditions: concentration not given here. The format is functional. Put shortly:
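Mice infected with P. yoelii nigeriensis were dosed orally at 15 mg/kg body wt for 5 days. Parasites were then isolated from blood by density-gradient centrifugation and saponin lysis. Glutathione-S-transferase (and heme oxygenase) activity is given as % inhibition.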

Experiment [8] has as its system Plasmodium berghei. Briefly: Hemozoin formation in chloroquine-resistant Plasmodium berghei at 15 mg/kg for 10 days.
Experiment [9] concerns Plasmodium yoelii. Description: In vivo resistance reversal agent in chloroquine-resistant Plasmodium yoelii nigerienses infected Swiss Albino mice (Mus musculus). Parasitemia observed on day 6-10 of treatment in Group IV;range is 80-70%. The format is functional.
Experiment [10] concerns Plasmodium yoelii nigeriensis. Briefly: In Vitro inhibition of Heme Oxygenase in Cell-free parasite Plasmodium yoelii at concentration 10 uM;NI denotes nil inhibition. The class given is functional. The essentials: as §1
Experiment [11] relates to Plasmodium berghei. Description: Heme content in chloroquine-resistant Plasmodium berghei. The format is functional.
For experiment [12], the species on record is Mus musculus. Briefly: In Vitro inhibition of Heme Oxygenase in Plasmodium yoelii (host) at concentration 50 uM. The format is functional. The essentials:
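In vitro heme oxygenase, cell-free: post-mitochondrial fractions of P. yoelii parasites and of infected host liver. Test compounds at 10-100 µM were preincubated 10 min in the assay system before the enzyme reaction started. Activity was followed as bilirubin formation and expressed as % inhibition.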

Experiment [13] deals with Plasmodium yoelii nigeriensis. Briefly: In Vitro inhibition of Heme Oxygenase in Cell-free parasite Plasmodium yoelii at concentration 100 uM. The class given is functional. Put shortly: as §1

The text below walks through data of ChEMBL document CHEMBL1133641, “A new class of potential chloroquine-resistance reversal agents for Plasmodia: syntheses and biological evaluation of 1-(3'-diethylaminopropyl)-3-(substituted phenylmethylene)pyrrolidines” (2000).

For the compound `CCN(CC)CCCN1CC/C(=C\c2ccc(OC)cc2)C1`, the NS result in [1] was “No survivors”. Also, in [2], the Mean survival time was 1. The Parasites in [3] was found to be 17%; in experiment [6] it was 2%; in [9], 80%. The inhibition was 48% in [4], 99% in [7], 21% in experiment [12] and 87% in experiment [13]. Also, the NI result in experiment [5] and in experiment [10] was “No inhibition” in each case. In addition, the results for the Mean in experiment [8] and in [11] were 71.1 pmol/mg and 60.3 pmol/mg, respectively.

For orientation: inhibition means the share of the control response that was lost under treatment. A higher inhibition goes with a strong effect.
